For 13 compounds, Drug uptake, Ki and Activity results are on record in ChEMBL document CHEMBL2040779, “Multidentate (18)F-polypegylated styrylpyridines as imaging agents for Aβ plaques in cerebral amyloid angiopathy (CAA)” (J Med Chem, 2011).

The test system of series [1] is Bone. Kind of series: Biodistribution in ICR mouse bone at 925 KBq, iv after 2 mins by gamma counting. The format is ADME, organism-based, Bone element. As to conditions: in vivo. A digest of the protocol:
(§1)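 The ¹⁸F tracer was given iv to normal ICR mice (n = 6 per time point). Animals were killed by cardiac excision under isoflurane at 2 or 30 min. Organs were removed, weighed and γ-counted. %dose/g was calculated against counts of a 100-fold diluted aliquot of the injectate (1% of initial dose), counted at the same time.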

Series [2] relates to Liver. Kind of series: Biodistribution in ICR mouse liver at 925 KBq, iv after 30 mins by gamma counting. The format is ADME, organism-based. To be noted: in vivo, 0.5 h. A digest of the protocol:
as §1

Series [3] relates to Kidney. The series can be described thus: Biodistribution in ICR mouse kidney at 925 KBq, iv after 2 mins by gamma counting. The format is ADME, organism-based. As to conditions: in vivo. A digest of the protocol:
as §1

The subject of series [4] is Muscle tissue. Kind of series: Biodistribution in ICR mouse muscle at 925 KBq, iv after 2 mins by gamma counting. The format is ADME, organism-based. As to conditions: in vivo. A digest of the protocol:
as §1

The subject of series [5] is Bone. Kind of series: Biodistribution in ICR mouse bone at 925 KBq, iv after 30 mins by gamma counting. The format is ADME, organism-based, Bone element. As to conditions: in vivo, 0.5 h. A digest of the protocol:
as §1

The test system of series [6] is Blood. The series can be described thus: Biodistribution in ICR mouse blood at 925 KBq, iv after 30 mins by gamma counting. The format is ADME, organism-based. As to conditions: in vivo, 0.5 h. The method in brief:
as §1

The subject of series [7] is Brain. Kind of series: Biodistribution in ICR mouse brain at 925 KBq, iv after 2 mins by gamma counting. The format is ADME, organism-based. As to conditions: in vivo. A digest of the protocol:
as §1

Series [8] concerns Liver. Kind of series: Biodistribution in ICR mouse liver at 925 KBq, iv after 2 mins by gamma counting. To be noted: in vivo. The format is ADME, organism-based. The method in brief:
as §1

Series [9] deals with Brain. Kind of series: Biodistribution in ICR mouse brain at 925 KBq, iv after 30 mins by gamma counting. The format is ADME, organism-based. As to conditions: in vivo, 0.5 h. A digest of the protocol: as §1
Series [10] concerns Muscle tissue. Kind of series: Biodistribution in ICR mouse muscle at 925 KBq, iv after 30 mins by gamma counting. The format is ADME, organism-based. To be noted: in vivo, 0.5 h. A digest of the protocol: as §1
Series [11] has as its system Kidney. Kind of series: Biodistribution in ICR mouse kidney at 925 KBq, iv after 30 mins by gamma counting. The format is ADME, organism-based. As to conditions: in vivo, 0.5 h. The method in brief: as §1
In series [12] the test system is Blood. Kind of series: Biodistribution in ICR mouse blood at 925 KBq, iv after 2 mins by gamma counting. To be noted: in vivo. The format is ADME, organism-based. The method in brief:
as §1

The target in series [13] is T1, Amyloid-beta precursor protein (Homo sapiens, UniProt P05067). The series can be described thus: Displacement of [18F]-amyvid from amyloid-beta aggregates in alzheimer's disease patient brain homogenates after 1 hr. The format is tissue-based. A digest of the protocol:
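Competition binding in post-mortem AD brain tissue homogenates against [¹⁸F]5 bound to Aβ aggregates. Results are expressed as inhibition constants (Ki, nM).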
On the technique in general: Displacement assays read how much labelled ligand stays bound in the presence of the test substance.

Series [14] addresses T1, Amyloid-beta precursor protein. The series can be described thus: Binding affinity to amyloid-beta plaque in parenchymal region of alzheimer's disease patient brain after 1 hr. As to conditions: tested as the 18F-labelled form. The method in brief: (§2)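 Post-mortem occipital sections (20 μm) from frozen brains of confirmed CAA, AD and control subjects. The ¹⁸F-labelled tracer was applied in 40% ethanol for 1 h. Sections were washed twice for 2 min in saturated Li₂CO₃/40% ethanol, once for 2 min in 40% ethanol, then rinsed 30 s in water. Dried sections were exposed to film for 12−18 h and the images digitized.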

Series [15] has the same target. Kind of series: Binding affinity to amyloid-beta plaque in cerebral blood vessels of normal human cerebral amyloid angiopathy region of brain after 1 hr. The format is tissue-based. To be noted: tested as the 18F-labelled form. A digest of the protocol:
as §2

Series [16] shares this target. Kind of series: Binding affinity to amyloid-beta plaque in cerebral blood vessels of alzheimer's disease patient cerebral amyloid angiopathy region of brain after 1 hr. The format is tissue-based. As to conditions: tested as the 18F-labelled form. The method in brief:
as §2

The target is the same in series [17]. The series can be described thus: Binding affinity to amyloid-beta plaque in parenchymal region of normal human brain after 1 hr. The format is tissue-based. To be noted: tested as the 18F-labelled form. A digest of the protocol: as §2
For series [18] the target is unchanged. Kind of series: Binding affinity to amyloid-beta plaque in cerebral blood vessels of alzheimer's disease patient cerebral amyloid angiopathy region of brain after 1 hr by autoradiography. The format is tissue-based. As to conditions: tested as the 18F-labelled form. A digest of the protocol: as §2
For series [19] the target is unchanged. The series can be described thus: Binding affinity to amyloid-beta plaque in cerebral blood vessels of alzheimer's disease patient cerebral amyloid angiopathy region of brain after 1 hr by thioflavin S staining. The format is tissue-based. As to conditions: tested as the 18F-labelled form. A digest of the protocol: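 Adjacent brain sections were fixed 1 h in 10% neutral buffered formalin. Staining was with 0.025% thioflavin S in 40% ethanol for 3−5 min, then differentiation in 50% ethanol. Sections were viewed by fluorescence microscopy.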

Structures are written as SMILES. pKi: −log10 of the molar value. Calls of active or inactive are those of the source. The calls are words filed in the database; no cut-off is given here.

T1 sequence (P05067 whole entry): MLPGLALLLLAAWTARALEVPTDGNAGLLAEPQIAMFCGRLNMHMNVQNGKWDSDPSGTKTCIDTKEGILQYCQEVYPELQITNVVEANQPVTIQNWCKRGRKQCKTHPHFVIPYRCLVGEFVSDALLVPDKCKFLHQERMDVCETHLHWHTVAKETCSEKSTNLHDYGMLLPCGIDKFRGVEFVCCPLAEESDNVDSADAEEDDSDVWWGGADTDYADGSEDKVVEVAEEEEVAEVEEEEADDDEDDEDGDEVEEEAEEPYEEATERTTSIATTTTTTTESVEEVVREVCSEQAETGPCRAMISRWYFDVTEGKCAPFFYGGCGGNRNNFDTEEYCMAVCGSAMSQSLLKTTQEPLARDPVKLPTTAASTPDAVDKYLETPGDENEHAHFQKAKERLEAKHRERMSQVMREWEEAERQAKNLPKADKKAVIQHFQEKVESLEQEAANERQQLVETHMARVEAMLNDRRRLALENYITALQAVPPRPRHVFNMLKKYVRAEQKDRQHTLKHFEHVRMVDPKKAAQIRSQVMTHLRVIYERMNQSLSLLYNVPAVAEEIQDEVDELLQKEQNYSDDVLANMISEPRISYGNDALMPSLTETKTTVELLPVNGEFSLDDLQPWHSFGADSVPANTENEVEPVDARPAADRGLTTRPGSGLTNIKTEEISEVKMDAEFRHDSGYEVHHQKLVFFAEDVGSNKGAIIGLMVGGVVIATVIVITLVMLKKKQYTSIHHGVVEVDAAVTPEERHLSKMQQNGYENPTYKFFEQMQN

For the compound `CNc1ccc(/C=C/c2ccc(OCCOCCOCCOCCOCCOCC(COCCOCCOCCOCCOCCOc3ccc(/C=C/c4ccc(NC)cc4)cn3)OCC[18F])nc2)cc1`, the Drug uptake was found to be 1.64 % ID/g with Bone [1]; 20 % ID/g with Liver [2]; 14.9 % ID/g with Kidney [3]; 1.3 % ID/g in the series on Muscle tissue [4]; 1.8 % ID/g in the series with Bone [5]; 1.32 % ID/g in the series on Blood [6]. Moreover, the Drug uptake in the series with Brain [7] came to 0.4 % ID/g; in the series on Liver [8] it was 33.5 % ID/g; in the series with Brain [9] it was 0.34 % ID/g; in the series with Muscle tissue [10], 1.62 % ID/g; with Kidney [11], 13.4 % ID/g; in the series on Blood [12], 2.55 % ID/g.
Consider `CNc1ccc(/C=C/c2ccc(OCCOCCOCCOCCOCCOCC(COCCOCCOCCOCCOCCOc3ccc(/C=C/c4ccc(NC)cc4)cn3)OCCF)nc2)cc1`, for which the pKi (as a rule, the negative decadic logarithm of the Ki, by convention in mol/L) in series [13] was 8.11.
Consider `CNc1ccc(/C=C/c2ccc(OCCOCCOCCOCCOCC(COCCOCCOCCOCCOc3ccc(/C=C/c4ccc(NC)cc4)cn3)OCC[18F])nc2)cc1`, for which the Drug uptake with Bone [1] is 1.3 % ID/g; in the series with Liver [2], 21.4 % ID/g; in the series on Kidney [3] it was 8.13 % ID/g; in the series on Muscle tissue [4] it was 0.82 % ID/g; in the series on Bone [5], 2.34 % ID/g; with Blood [6], 1.54 % ID/g. Moreover, the Drug uptake in the series with Brain [7] is given as 0.4 % ID/g; in the series with Liver [8], 21.2 % ID/g; with Brain [9] it was 0.4 % ID/g; in the series with Muscle tissue [10] it was 1.21 % ID/g; in the series with Kidney [11] it was 9.36 % ID/g; with Blood [12], 4.77 % ID/g.
Compound `CNc1ccc(/C=C/c2ccc(OCCOCCOCCOCCOCCOCCOCC(COCCOCCOCCOCCOCCOCCOc3ccc(/C=C/c4ccc(NC)cc4)cn3)OCCF)nc2)cc1` showed a negative-log Ki (pKi) in series [13] of 8.41.
The compound `CNc1ccc(-c2nc3ccc(O)cc3s2)cc1[18F]` [FLUTEMETAMOL F 18] showed a pKi in series [13] of 9.13.
In turn, `CNc1ccc(/C=C/c2ccc(OCCOCCOCC[18F])cc2)cc1` [FLORBETABEN F18] had a pKi in series [13] of 8.65.
In the case of `CN(C(=O)OC(C)(C)C)c1ccc(/C=C/c2ccc(OCCOCCOCCOCCOCC(COCCOCCOCCOCCOc3ccc(/C=C/c4ccc(N(C)C(=O)OC(C)(C)C)cc4)cn3)OCCF)nc2)cc1`, the negative-log Ki (pKi) in [13] was under 6.00.
As to `CNc1ccc(/C=C/c2ccc(OCCOCCOCCOCCOCCOCCOCC(COCCOCCOCCOCCOCCOCCOc3ccc(/C=C/c4ccc(NC)cc4)cn3)OCC[18F])nc2)cc1`, the Drug uptake is listed as 1.06 % ID/g in the series with Bone [1]; 16 % ID/g with Liver [2]; 13.7 % ID/g with Kidney [3]; 0.65 % ID/g with Muscle tissue [4]; 1.36 % ID/g with Bone [5]; 1.4 % ID/g in the series on Blood [6]. Moreover, the Drug uptake is 0.29 % ID/g in the series with Brain [7]; 30.2 % ID/g in the series with Liver [8]; 0.38 % ID/g in the series with Brain [9]; 1.29 % ID/g in the series on Muscle tissue [10]; 11.7 % ID/g with Kidney [11]; 3.12 % ID/g in the series on Blood [12].
On to `CNc1ccc(/C=C/c2ccc(OCCOCCOCCF)nc2)cc1`, for which the result in series [14] and in series [16] was Active. For the same compound, the outcome in series [15] and in series [17] was inactive.
Consider `CNc1ccc(/C=C/c2ccc(OCCOCCOCCOCCn3cc(COCC(COCCOCCOCCF)(COCc4cn(CCOCCOCCOCCOc5ccc(/C=C/c6ccc(NC)cc6)cn5)nn4)COCc4cn(CCOCCOCCOCCOc5ccc(/C=C/c6ccc(NC)cc6)cn5)nn4)nn3)nc2)cc1`, for which, in series [13], the negative logarithm of the Ki (pKi) is 6.33.
As for `CNc1ccc(/C=C/c2ccc(OCCOCCOCCOCCOCC(COCCOCCOCCOCCOc3ccc(/C=C/c4ccc(NC)cc4)cn3)OCCF)nc2)cc1`, the outcome in series [14], in series [18], in series [19] and in [16] was Active. Also, the outcome in [15] and in series [17] was inactive. In [13], this compound showed a pKi of 8.49.
As for `CNc1ccc(/C=C/c2ccc(OCCOCCOCC[18F])nc2)cc1` [FLORBETAPIR F 18], the Drug uptake is 1.43 % ID/g in the series on Bone [1]; 12.9 % ID/g in the series on Liver [2]; 10.9 % ID/g in the series with Kidney [3]; 1.06 % ID/g in the series on Muscle tissue [4]; 1.22 % ID/g in the series with Bone [5]; 2.8 % ID/g with Blood [6]. Also, the Drug uptake in the series on Brain [7] came to 7.77 % ID/g; in the series on Liver [8], 21.5 % ID/g; in the series on Brain [9], 1.59 % ID/g; with Muscle tissue [10] it was 1.78 % ID/g; in the series on Kidney [11], 6.31 % ID/g; in the series with Blood [12] it was 3.14 % ID/g.
In [13], `CNc1ccc(/C=C/c2ccc(OCCOCCOCCOCCNC(=O)CN(CC(=O)NCCOCCOCCOCCOc3ccc(/C=C/c4ccc(NC)cc4)cn3)C(=O)COCCOCCOCCF)nc2)cc1` had a pKi of 7.15.
